Measured values of several laboratories.
Target: Leukocyte tyrosine kinase receptor (LTK, Homo sapiens, UniProt P29376)

COc1ccc(OC)c2c(=S)c3ccccc3[nH]c12 — remaining activity (enzyme activity; inhibitor; radiometric; 0.5 µM): 84.5%
Cn1cncc1[C@](O)(COc1ccc(C#N)cc1-c1ccc(OC(F)(F)F)cc1)c1ccc(C#N)cc1 — remaining binding (cell-free assay; competition with immobilised ligand; 1 µM): 91%
Nc1ncc(-c2nc(N3CCOCC3)nc(N3CCOCC3)n2)c(C(F)F)n1 — remaining binding (cell-free assay; competition with immobilised ligand; 10 µM): 26%
CC(C)(C)c1nc2c(s1)c1nc(N)ncc1c1ccc(NS(=O)(=O)c3c(F)cccc3F)c(F)c12 — remaining activity (enzyme activity; inhibitor; radiometric; 1 µM): 90%
Cn1cc(-c2cccc(N3CCc4c(sc5c4CC(C)(C)C5)C3=O)c2CO)cc(Nc2ccncn2)c1=O — inhibition (enzyme activity; inhibitor; 1 µM): 4%
Cc1nn(C)cc1-c1nc2c(N3CCN(Cc4ccc(Cl)cc4)CC3)c(Cl)cnc2[nH]1 — remaining binding (binding; competition with immobilised ligand; 1 µM): 100%
Nc1nccc(-c2c(-c3ccc(F)cc3)ncn2C2CCNCC2)n1 — remaining activity (enzyme activity; inhibitor; radiometric; 0.5 µM): 97.3%
CC(C)(C)c1nc(-c2cccc(NS(=O)(=O)c3c(F)cccc3F)c2F)c(-c2ccnc(N)n2)s1 — remaining activity (enzyme activity; inhibitor; radiometric; 1 µM): 93%
Cn1cc(-c2cc(F)cc(N3CCn4c(cc5c4CCCC5)C3=O)c2CO)cc(Nc2ccc(N3CCN(C4COC4)CC3)cn2)c1=O — inhibition (enzyme activity; inhibitor; 0.1 µM): 11%
COc1ncccc1-c1cnn2ccc(N3CCN(C(=O)OC(C)C)CC3)nc12 — remaining binding (binding; competition with immobilised ligand; 1 µM): 68%
